Test results published in ChEMBL document CHEMBL4257469, “Deciphering the role of hydrophobic and hydrophilic bile acids in angiogenesis using in vitro and in vivo model systems” (Medchemcomm, 2017).
The source made the active and inactive calls. The calls are words filed in the database; no cut-off is given here.

Columns and labels:
Danio rerio [1] = species: Danio rerio; test: Antiangiogenic activity in Tg(fli:eGFP) zebrafish embryo assessed as effect on phynotypic changes after 72 hrs post fertilization by fluorescence microscopic analysis; type: functional, organism-based
How it was run: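 Tg(fli1:eGFP) zebrafish embryos were selected at 48 hpf, 20–25 per well, and exposed to bile acids at 6.25, 12.5 and 25 μM in embryo water from DMSO stocks. Vehicle was 0.1% DMSO. At 72 hpf the solutions were replaced with fresh embryo water. Embryos were anesthetized with tricaine and imaged by stereo and fluorescence microscopy for sub-intestinal vessel sprouting and branching. Two experiments, 50 embryos per group.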

HUVEC [2] = test: Induction of angiogenesis in HUVEC assessed as increase in tube length at 12.5 uM after overnight incubation by inverted microscopic analysis; type: functional, cell-based; settings: Homo sapiens
How it was run: (§1)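 Wells coated with Matigel:plain EBM-2 (1:1). HUVECs added at 2 × 10⁵ cells/well with bile acid (12.5 or 25 μM) or vehicle and left overnight. Bright-field images at 10× from five fields per well; nodes and tube lengths counted. Triplicate, three independent experiments; one-way ANOVA with Dunnett's test.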

HUVEC [3] = test: Pro-angiogenic activity in HUVEC assessed as stress fiber formation at 12.5 uM after overnight incubation by FITC-conjugated phalloidin staining based confocal microscopic analysis; type: functional, cell-based; settings: Homo sapiens
How it was run: (§2)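 HUVECs grown to 70% confluency on coverslips and treated with bile acids overnight. Fixed in 4% paraformaldehyde for 5 min and blocked with 1% BSA/0.1% Triton X-100 for 2 h. Stained with anti-VE-cadherin (1:200, 4 °C overnight) plus Alexa-488 secondary, FITC-phalloidin (1:100) for F-actin, and DAPI. Confocal imaging; repeated twice.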

Danio rerio [4] = species: Danio rerio; test: Pro-angiogenic activity in Tg(fli:eGFP) zebrafish embryo assessed as increase in branching of sub-intestinal veins at 12.5 uM after 72 hrs post fertilization by fluorescence microscopic analysis; type: functional, organism-based
How it was run: (§3)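 Tg(fli1:eGFP) embryos selected at 48 hpf, 20–25 per well, raised at 28.5 °C. Bile acids (DMSO stock, diluted in embryo water) given at 6.25, 12.5 or 25 μM; 0.1% DMSO as vehicle control. Solutions replaced with fresh water at 72 hpf, embryos anaesthetised with tricaine and sub-intestinal vessels imaged by fluorescence. Scored as percentage of embryos; two experiments, 50 embryos/group.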

HUVEC [5] = test: Decrease in MMP9 level in HUVEC at 12.5 uM after 24 hrs by ELISA; type: functional, cell-based; settings: Homo sapiens
How it was run: (§4)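 HUVECs in 6-well plates treated with 12.5 μM bile acid or DMSO vehicle. Medium supernatant collected 12 and 24 h after treatment. MMP9 measured by ELISA with HRP read-out at 405 nm, concentration interpolated from an MMP9 standard curve. Experiments done in duplicate.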

Danio rerio [6] = species: Danio rerio; test: Pro-angiogenic activity in Tg(fli:eGFP) zebrafish embryo at 6.25 uM after 72 hrs post fertilization by fluorescence microscopic analysis; type: functional, organism-based; how it was run: as §3
HUVEC [7] = test: Increase in VEGFR1 m-RNA expression in HUVEC at 12.5 uM after 12 to 24 hrs by RT-qPCR analysis; type: functional, cell-based; settings: Homo sapiens
How it was run: (§5)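 HUVECs treated with 12.5 μM bile acid or DMSO for 12 and 24 h. Total RNA extracted and 1 μg reverse-transcribed. SYBR-green qPCR for VEGFR1/VEGFR2: 95 °C 10 min, then 40 cycles of 95 °C 5 s / 60 °C 30 s. ΔΔCT normalised to GAPDH and expressed as fold change over control; repeated twice.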

HUVEC [8] = test: Increase in MMP9 level in HUVEC at 12.5 uM after 24 hrs by ELISA; type: functional, cell-based; settings: Homo sapiens; how it was run: as §4
HUVEC [9] = test: Antiangiogenic activity in HUVEC assessed as inhibition of endothelial tube formation at 25 uM after overnight incubation by inverted microscopic analysis; type: functional, cell-based; settings: Homo sapiens
How it was run: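 HUVECs at passages 2–5 were seeded at 2 × 10^5 cells per well on a gelled basement membrane matrix, made as Matrigel mixed 1:1 with plain EBM-2. Bile acids were added at 12.5 and 25 μM, with DMSO as vehicle control, and cells were treated overnight. Bright-field images were taken at 10× from five fields per well. Nodes and tube lengths were quantified. Runs were in triplicate; statistics by one-way ANOVA (Dunnett).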

HUVEC [10] = test: Pro-angiogenic activity in HUVEC assessed as decrease in cell-to-cell contact at 12.5 uM after overnight incubation by FITC-conjugated phalloidin staining based confocal microscopic analysis; type: functional; settings: Homo sapiens; how it was run: as §2
HUVEC [11] = test: Induction of angiogenesis in HUVEC assessed as increase in number of nodes at 12.5 uM after overnight incubation by inverted microscopic analysis relative to control; type: functional, Homo sapiens; how it was run: as §1
HUVEC [12] = test: Increase in wound healing in HUVEC at 12.5 uM after 18 to 24 hrs by phase contrast microscopic analysis; type: functional, cell-based; settings: Homo sapiens
How it was run: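 HUVECs grown to a confluent monolayer in 12-well plates and serum-deprived overnight. Scratched with a p200 tip, washed with DPBS, then given complete EBM-2 with 12.5 μM bile acid or DMSO vehicle. Imaged from a marked reference point at 0 h and after 18–24 h (phase contrast, 10×); percentage of migrated cells versus control. Triplicate; Dunnett's test.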

HUVEC [13] = test: Pro-angiogenic activity in HUVEC assessed as decrease in VE-cadherin expression at 12.5 uM after overnight incubation by FITC-conjugated phalloidin staining based confocal microscopic analysis; type: functional, cell-based; settings: Homo sapiens; how it was run: as §2
Danio rerio [14] = species: Danio rerio; test: Pro-angiogenic activity in Tg(fli:eGFP) zebrafish embryo assessed as increase in sprouting and branching of sub-intestinal vessels (after 72 hrs post fertilization by fluorescence microscopic analysis; type: functional, organism-based; how it was run: as §3
Danio rerio [15] = species: Danio rerio; test: Pro-angiogenic activity in Tg(fli:eGFP) zebrafish embryo assessed as sub-intestinal vein baskets extending towards ventral side at 12.5 uM after 72 hrs post fertilization by fluorescence microscopic analysis; type: functional, organism-based; how it was run: as §3
Danio rerio [16] = species: Danio rerio; test: Toxicity in zebrafish embryo assessed as reduction in embryo survival up to 50 uM; type: organism-based; settings: in vivo
Danio rerio [17] = species: Danio rerio; test: Pro-angiogenic activity in Tg(fli:eGFP) zebrafish embryo assessed as increase in sprouting of sub-intestinal veins at 12.5 uM after 72 hrs post fertilization by fluorescence microscopic analysis; type: functional, organism-based; how it was run: as §3
HUVEC [18] = test: Cytotoxicity against HUVEC assessed as reduction in cell death up to 12.5 uM after 24 hrs by MTT assay; type: cell-based; settings: human
How it was run: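 HUVECs (passages 2–5, complete EBM-2) seeded at 5 × 10³ cells/well and left 24 h to adhere. Serum-starved 4 h, then exposed to bile acids (serial dilutions, 100 to 6.25 μM) in complete medium for 24 h. MTT added for 4 h at 37 °C, formazan dissolved in DMSO, absorbance read at 550 nm. Run in triplicate; three independent experiments.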

HUVEC [19] = test: Induction of angiogenesis in HUVEC assessed as increase in tube formation at 12.5 uM after overnight incubation by inverted microscopic analysis; type: functional, cell-based; settings: Homo sapiens; how it was run: as §1
HUVEC [20] = test: Increase in VEGFR2 m-RNA expression in HUVEC at 12.5 uM after 12 to 24 hrs by RT-qPCR analysis; type: functional, cell-based; settings: Homo sapiens; how it was run: as §5
HUVEC [21] = test: Cytotoxicity against HUVEC assessed as reduction in cell viability at 6.25 to 100 uM after 24 hrs by MTT assay; type: cell-based; settings: human
How it was run: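 HUVECs at passages 2–5 were seeded at 5 × 10^3 cells per well in complete EBM-2 and allowed to adhere for 24 h. They were serum-starved 4 h, then given serially diluted bile acids (100 to 6.25 μM) in complete medium for 24 h. MTT was added for 4 h at 37 °C. Formazan was dissolved in DMSO and absorbance read at 550 nm. Three independent experiments.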

Danio rerio [22] = species: Danio rerio; test: Pro-angiogenic activity in Tg(fli:eGFP) zebrafish embryo assessed as arcades formation at 12.5 uM after 72 hrs post fertilization by fluorescence microscopic analysis; type: functional, organism-based; how it was run: as §3

With `O=c1cc(N2CCOCC2)oc2c(-c3ccccc3)cccc12` the Activity (Danio rerio [1]) was “Active”.
For `C[C@H](CCC(=O)O)[C@H]1CC[C@H]2[C@@H]3[C@H](O)C[C@@H]4C[C@H](O)CC[C@]4(C)[C@H]3CC[C@]12C` [CHENODIOL], the Activity (HUVEC [2]) was “Active”, the Activity (HUVEC [3]) was “Active” and the Activity (Danio rerio [4]) was “Active”. For the same molecule, the Activity (HUVEC [5]) was “Active”, the Activity (Danio rerio [6]) was “Active” and the Activity (HUVEC [7]) was “Active”. The Activity (HUVEC [8]) was “Active”, the Activity (HUVEC [9]) was “inactive” and the Activity (HUVEC [10]) was “Active”. The Activity (HUVEC [11]) was 150%, the Activity (HUVEC [12]) was “Active” and the Activity (HUVEC [13]) was “Active”. The Activity (Danio rerio [14]) was “Dose-dependent effect”, the Activity (Danio rerio [15]) was “Active” and the Activity (Danio rerio [16]) was “Non-Toxic”. The Activity (Danio rerio [17]) was “Active”, the Activity (HUVEC [18]) was “Non-Toxic” and the Activity (HUVEC [19]) was “Active”. The Activity (HUVEC [20]) was “Active”, the Activity (HUVEC [21]) was “Non-Toxic” and the Activity (Danio rerio [22]) was “Active”.
